Test results taken from ChEMBL document CHEMBL4706672 (J Med Chem, 2021).
Activity calls are given as the source filed them. The rule behind the calls is not given here.

Tests used:
[1] = system: HEK293; experiment: Antiproliferative activity against human HEK293 cells assessed as reduction in cell viability incubated for 24 hrs by MTT assay; assay type: functional, cell-based; settings: HEK293, 24 h
Method in brief: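 HEK-293 cells were treated with compound for 24 h, in parallel with the luciferase reporter assay. Viability was read by MTT absorbance at 570 nm, and IC50 was taken from three independent experiments.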

[2] = system: BXPC-3; experiment: Antiproliferative activity against human BxPC-3 cells assessed as reduction in cell viability incubated for 3 days by MTT assay; assay type: functional, cell-based; settings: BXPC-3, 72 h
[3] = system: MIA PaCa-2; experiment: Antiproliferative activity against human MIA PaCa-2 cells assessed as reduction in cell viability incubated for 3 days by MTT assay; assay type: functional, cell-based; settings: MIA PaCa-2, 72 h
Method in brief: (§1)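 MTT assay. Cells were seeded at 3000–6000/well and incubated overnight, then exposed to compound or DMSO vehicle for 3 days in RPMI-1640 or DMEM with 10% FBS at 37 °C, 5% CO2. MTT (3 mg/ml) was added for 3 h at 37 °C, formazan was dissolved in DMSO and absorbance read at 570 nm. IC50 from three independent experiments, mean ± SD.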

[4] = target: Signal transducer and activator of transcription 3 (Homo sapiens) (UniProt P40763); experiment: Inhibition of STAT3 phosphorylation in human BxPC-3 cells at 5 uM after 16 hrs by western blot analysis; assay type: cell-based
Method in brief: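 Cells were seeded in 6-well plates (BxPC-3 500 × 10^3, MIA PaCa-2 200 × 10^3 cells/well) and exposed to compound for 16 h. Lysis was at 4 °C by sonication in Tris/NaCl/Triton/SDS buffer, pH 7.4, with protease and phosphatase inhibitors. Lysates were run on SDS-PAGE, transferred to PVDF and probed for STAT3, pSTAT3 and NQO1 with GAPDH as loading control. Immunoblots were imaged on an Odyssey system.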

[5] = target: T1, Protein cereblon/Signal transducer and activator of transcription 3 (Homo sapiens, UniProt P40763+Q96SW2); experiment: Protac activity at CRBN/STAT3 in human BxPC-3 cells assessed as effect on STAT3 expression level at 0.1 to 5 uM incubated for 16 hrs by western blot analysis; assay type: cell-based; settings: dose 0.1-5 µM
Method in brief: (§2)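 BxPC-3 cells seeded at 500 × 10^3 per well in 6-well plates, treated 16 h. Sonication lysis at 4 °C in Tris/NaCl/Triton/SDS buffer pH 7.4 with protease and phosphatase inhibitors, BCA protein assay, SDS-PAGE, PVDF transfer. Probed for STAT3, pSTAT3 and NQO1 with GAPDH loading control; fluorescent secondary detection.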

[6] = target: T1, Protein cereblon/Signal transducer and activator of transcription 3; experiment: Protac activity at CRBN/STAT3 in human OVCAR-3 cells assessed as induction of STAT3 degradation at 1 to 20 uM incubated for 12 hrs in presence of competitive CRBN ligand pomalidomide by western blot analysis; assay type: cell-based; settings: dose 1-20 µM
[7] = system: BXPC-3; experiment: Reduction in NQO1 levels in human BxPC-3 cells at 1 to 10 uM incubated for 16 hrs by western blot analysis; assay type: functional, cell-based; settings: dose 1-10 µM; method in brief: as §2
[8] = system: OVCAR-3; experiment: Antiproliferative activity against human OVCAR-3 cells assessed as reduction in cell viability incubated for 3 days by MTT assay; assay type: functional, cell-based; settings: OVCAR-3, 72 h; method in brief: as §1
[9] = target: T1, Protein cereblon/Signal transducer and activator of transcription 3; experiment: Protac activity at CRBN/STAT3 in human OVCAR-3 cells assessed as decrease in STAT3 expression at 2 to 10 uM incubated for 24 hrs in presence of proteasome inhibitor MG132 by western blot analysis; assay type: cell-based; settings: dose 2-10 µM
[10] = target: T1, Protein cereblon/Signal transducer and activator of transcription 3; experiment: Protac activity at CRBN/STAT3 in human OVCAR-3 cells assessed as depletion of STAT3 at 2 to 20 uM after 12 hrs by western blot analysis; assay type: cell-based; settings: dose 2-20 µM
[11] = target: T1, Protein cereblon/Signal transducer and activator of transcription 3; experiment: Protac activity at CRBN/STAT3 in human BxPC-3 cells assessed as induction of STAT3 degradation at 1 to 5 uM after 12 hrs in presence of proteasome inhibitor bortezomib by western blot analysis; assay type: cell-based; settings: dose 1-5 µM
[12] = system: G1 to S phase transition protein 1 homolog GSPT1 (Homo sapiens); experiment: Protac activity at CRBN/STAT3 in human BxPC-3 cells assessed as effect on GSPT1 protein expression level at 1 to 10 uM incubated for 16 hrs by western blot analysis; settings: dose 1-10 µM
[13] = target: T1, Protein cereblon/Signal transducer and activator of transcription 3; experiment: Protac activity at CRBN/STAT3 in human BxPC-3 cells assessed as decrease in STAT3 expression level after 12 hrs by western blot analysis; assay type: cell-based
[14] = target: T1, Protein cereblon/Signal transducer and activator of transcription 3; experiment: Protac activity at CRBN/STAT3 in human OVCAR-3 cells assessed as decrease in STAT3 phosphorylation at 2 to 20 uM after 6 hrs by western blot analysis; assay type: cell-based; settings: dose 2-20 µM
[15] = Selectivity index, ratio of IC50 for antiproliferative activity against STAT3 knockout human OVCAR-3 cells to IC50 for wild type human OVCAR-3 cells; assay type: functional
[16] = target: Protein cereblon/Signal transducer and activator of transcription 1-alpha/beta (Homo sapiens) (UniProt P42224+Q96SW2); experiment: Protac activity at CRBN/STAT1 in human OVCAR-3 cells assessed as decrease in STAT1 expression levels at 2 to 20 uM after 12 hrs by western blot analysis; assay type: cell-based; settings: dose 2-20 µM
[17] = target: Protein cereblon/E3 ubiquitin-protein ligase ZFP91 (Homo sapiens, UniProt Q96SW2+Q96JP5); experiment: Protac activity at CRBN/ZFP91 in human BxPC-3 cells assessed as induction of ZF91 degradation at upto 3 uM incubated for 16 hrs by western blot analysis; assay type: cell-based; settings: dose microM <=3, time 16.0 hrs
Method in brief: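 BxPC-3 cells treated for 4, 16 or 24 h across a concentration series. ZFP91 immunoblotted against GAPDH; bands quantified by densitometry, DC50 calculated from dose-response curves of the densitometry.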

[18] = system: BXPC-3; experiment: Antiproliferative activity against human BxPC-3 cells harboring ZFP91siRNA assessed as reduction in cell viability incubated for 48 hrs by MTT assay; assay type: functional, cell-based; settings: BXPC-3, 48 h
Method in brief: (§3)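 BxPC-3 cells were transfected with ZFP91 siRNA or scrambled control siRNA using Lipofectamine RNAiMAX in Opti-MEM, 5 pmol siRNA per complex. Compound was added together with the siRNA complex.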

[19] = system: BXPC-3; experiment: Inhibition of colony formation in human BxPC-3 cells assessed as reduction in colony formation at 0.06 to 0.5 uM incubated for 7 to 10 days in presence of NQO1 inhibitor dicoumarol; settings: dose 0.06-0.5 µM
[20] = system: BXPC-3; experiment: Reduction in NQO1 levels in human BxPC-3 cells at 2 uM incubated for 16 hrs by western blot analysis; assay type: functional, cell-based; method in brief: as §2
[21] = target: NAD(P)H dehydrogenase [quinone] 1 (Homo sapiens) (UniProt P15559); experiment: Binding affinity to NQO1 in human BxPC-3 cells assessed as thermal stability by measuring shift in melting temperature at 100 uM measured after 1 hr by cellular thermal shift assay; assay type: cell-based
[22] = system: BXPC-3; experiment: Binding affinity to PDI in human BxPC-3 cells assessed as thermal stability by measuring shift in melting temperature at 100 uM measured after 1 hr by cellular thermal shift assay; assay type: cell-based
[23] = system: BXPC-3; experiment: Antiproliferative activity against ZFP91 knockdown human BxPC-3 cells assessed as reduction in cell viability incubated for 48 hrs by MTT assay; assay type: functional, cell-based; settings: BXPC-3, 48 h; method in brief: as §3

Row | IC50 [2] | IC50 [3] | SMILES | IC50 [1] | other results
1 | 1.7 µM | 4 µM | O=C1CCC(N2C(=O)c3cccc(NCCNC(=O)c4cc5c(o4)C(=O)c4ccccc4C5=O)c3C2=O)C(=O)N1 (stereo unspecified) | > 30 µM | –
2 | 3.2 µM | 1.8 µM | O=C1CCC(N2C(=O)c3cccc(NCCCCCNC(=O)c4cc5c(o4)C(=O)c4ccccc4C5=O)c3C2=O)C(=O)N1 (stereo unspecified) | > 10 µM | –
3 | 5.3 µM | 2.1 µM | O=C1CCC(N2C(=O)c3cccc(C#CCCCNC(=O)c4cc5c(o4)C(=O)c4ccccc4C5=O)c3C2=O)C(=O)N1 (stereo unspecified) | 18.6 µM | –
4 | 4.6 µM | 2.6 µM | O=C1CCC(N2C(=O)c3cccc(NCCOCCNC(=O)c4cc5c(o4)C(=O)c4ccccc4C5=O)c3C2=O)C(=O)N1 (stereo unspecified) | – | –
5 | 4.3 µM | 1.3 µM | O=C1CCC(N2C(=O)c3cccc(NCCOCCOCCNC(=O)c4cc5c(o4)C(=O)c4ccccc4C5=O)c3C2=O)C(=O)N1 (stereo unspecified) | – | Activity [6]: Active; Activity [7]: Active; IC50 [8]: 0.3 µM; Activity [9]: Active; Activity [10]: Active; Activity [11]: Active; Activity [12]: inactive; DC50 [13]: 7.8 µM; Activity [14]: Active; Ratio IC50 [15]: >6; Activity [16]: Active
6 | 1.4 µM | 1.2 µM | CC(=O)c1cc2c(o1)C(=O)c1ccccc1C2=O [NAPABUCASIN] | 10.4 µM | Activity [17]: inactive; IC50 [18]: 1.3 µM; inhibition [19]: Active; inhibition [20]: Active; Activity [21]: Active; DC50 [13]: 2.1 µM; Activity [22]: Active; IC50 [23]: 1.8 µM

The next lines start with the compound.

Row | SMILES | IC50 [2] | IC50 [3] | IC50 [1] | other results
7 | CN1C(=O)CCC(N2C(=O)c3cccc(NCCCCCC4CCN(CCNC(=O)c5cc6c(o5)C(=O)c5ccccc5C6=O)CC4)c3C2=O)C1=O (stereo unspecified) | 3.4 µM | 2.7 µM | > 30 µM | inhibition [4]: Active; Activity [5]: inactive
8 | O=C1CCC(N2C(=O)c3ccc(NCCOCCOCCNC(=O)c4cc5c(o4)C(=O)c4ccccc4C5=O)cc3C2=O)C(=O)N1 (stereo unspecified) | – | – | > 10 µM | –
9 | Nc1cccc2c1C(=O)N(C1CCC(=O)NC1=O)C2=O (stereo unspecified) [POMALIDOMIDE] | > 30 µM | > 30 µM | – | –
10 | Cc1ncsc1-c1ccc(CNC(=O)[C@@H]2C[C@@H](O)CN2C(=O)[C@@H](NC(=O)COCCNC(=O)c2cc3c(o2)C(=O)c2ccccc2C3=O)C(C)(C)C)cc1 | > 30 µM | 15.8 µM | > 30 µM | –
11 | O=C(COc1cccc2c1C(=O)N(C1CCC(=O)NC1=O)C2=O)NCCCCNC(=O)c1cc2c(o1)C(=O)c1ccccc1C2=O (stereo unspecified) | 23.8 µM | 10.5 µM | > 30 µM | –
12 | O=C(COc1cccc2c1C(=O)N(C1CCC(=O)NC1=O)C2=O)NCCOCCOCCNC(=O)c1cc2c(o1)C(=O)c1ccccc1C2=O (stereo unspecified) | 20.4 µM | 16.7 µM | – | –
13 | Cc1ncsc1-c1ccc(CNC(=O)[C@@H]2C[C@@H](O)CN2C(=O)[C@@H](NC(=O)COCCOCCNC(=O)c2cc3c(o2)C(=O)c2ccccc2C3=O)C(C)(C)C)cc1 | > 30 µM | 14.5 µM | > 30 µM | –
14 | O=C1CCC(N2C(=O)c3cccc(NCCC4CCN(CCNC(=O)c5cc6c(o5)C(=O)c5ccccc5C6=O)CC4)c3C2=O)C(=O)N1 (stereo unspecified) | 1.1 µM | 1.1 µM | – | –
